48 compounds from ChEMBL document CHEMBL1145937, “Optimization of the pharmacophore model for 5-HT7R antagonism. Design and synthesis of new naphtholactam and naphthosultam derivatives” (J Med Chem, 2003) can be followed below.

Assay [1] addresses T1, 5-hydroxytryptamine receptor 7 (Rattus norvegicus, UniProt P32305). Put plainly: Binding affinity towards 5-hydroxytryptamine receptor 7 on rat hypothalamus membranes using [3H]5-CT as radioligand. Format: tissue-based, Membrane. The procedure, abridged: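 Rat hypothalamus homogenized in ice-cold 50 mM Tris-HCl pH 7.4, spun at 48 000g, washed and preincubated at 37 °C for 10 min. Membranes were resuspended in Tris buffer with 4 mM CaCl2, 1 mg/mL ascorbic acid, 0.01 mM pargyline and 3 μM pindolol, then incubated 120 min at 23 °C with 0.5 nM [3H]-5-CT. Nonspecific binding was set by 10 μM 5-HT. GF/C filtration, scintillation counting. Ki from IC50 via Cheng–Prusoff; 2–4 assays in triplicate.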

Assay [2] concerns the target T2, 5-hydroxytryptamine receptor 7 (Homo sapiens, UniProt P34969). As to the kind of experiment: Non-selective inhibitory activity was determined against 5-hydroxytryptamine 7 receptor.
The target in assay [3] is T2, 5-hydroxytryptamine receptor 7. As to the kind of experiment: Binding affinity towards cloned human 5-hydroxytryptamine 7 receptor was determined in HEK293 cells using [3H]5-CT as radioligand. Format: cell-based.
The target in assay [4] is T1, 5-hydroxytryptamine receptor 7. As to the kind of experiment: Binding affinity towards cloned rat 5-hydroxytryptamine 7 receptor was determined using [3H]5-HT as radioligand.
For assay [5], the target named is T2, 5-hydroxytryptamine receptor 7. As to the kind of experiment: Binding affinity towards human recombinant 5-hydroxytryptamine 7 receptor was determined using [3H]5-CT as radioligand.

T1 sequence (P32305 whole entry): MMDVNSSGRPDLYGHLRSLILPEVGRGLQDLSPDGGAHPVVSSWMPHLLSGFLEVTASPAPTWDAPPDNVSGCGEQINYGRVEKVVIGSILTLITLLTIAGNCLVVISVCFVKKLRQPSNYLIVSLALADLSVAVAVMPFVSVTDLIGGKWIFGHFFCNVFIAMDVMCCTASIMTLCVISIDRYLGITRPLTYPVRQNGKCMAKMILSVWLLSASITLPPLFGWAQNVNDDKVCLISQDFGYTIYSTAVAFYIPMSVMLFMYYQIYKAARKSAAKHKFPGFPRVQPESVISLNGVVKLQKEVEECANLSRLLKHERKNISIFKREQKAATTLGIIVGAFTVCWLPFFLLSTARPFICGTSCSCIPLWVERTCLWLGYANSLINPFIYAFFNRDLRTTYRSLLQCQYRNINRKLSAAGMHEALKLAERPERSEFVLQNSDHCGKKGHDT
T2 sequence (P34969 whole entry): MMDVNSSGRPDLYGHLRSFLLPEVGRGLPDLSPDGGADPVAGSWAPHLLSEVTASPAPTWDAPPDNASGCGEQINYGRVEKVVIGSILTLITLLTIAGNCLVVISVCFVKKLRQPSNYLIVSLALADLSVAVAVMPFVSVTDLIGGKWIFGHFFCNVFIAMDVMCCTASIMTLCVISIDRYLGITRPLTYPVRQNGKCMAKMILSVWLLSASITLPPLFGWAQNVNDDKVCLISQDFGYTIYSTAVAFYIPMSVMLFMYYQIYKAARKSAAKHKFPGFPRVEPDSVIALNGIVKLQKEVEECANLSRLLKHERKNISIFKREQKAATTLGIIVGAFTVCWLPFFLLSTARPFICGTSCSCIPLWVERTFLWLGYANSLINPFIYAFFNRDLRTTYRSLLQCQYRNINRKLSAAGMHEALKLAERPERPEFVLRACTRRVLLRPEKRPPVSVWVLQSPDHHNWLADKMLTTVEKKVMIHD

Take `CN1CCN(CCCCN2c3cccc4cccc(c34)S2(=O)=O)CC1`: the Ki in assay [1] was over 10000 nM.

Consider `CC(C)(C)[C@@]1(O)CCN2C[C@@H]3c4ccccc4CCc4cccc(c43)[C@H]2C1`, for which the affinity in assay [2] corresponds to a Ki of 63.1 nM.

Regarding `CC1CCN(CCCCCN2c3cccc4cccc(c34)S2(=O)=O)CC1`, the inhibition constant Ki in assay [1] is over 10000 nM.

In turn, `CC1CCN(CCCCN2c3cccc4cccc(c34)S2(=O)=O)CC1` showed a Ki in assay [1] of over 10000 nM.

In assay [1], `O=C1c2cccc3cccc(c23)N1CCCCN1CC=C(c2ccccc2)CC1` had an inhibition constant (Ki) of over 1000 nM.

In assay [3], `C[C@H]1CCCN(CC[C@@H](C)N(C)S(=O)(=O)c2cccc3ccccc23)C1` showed an inhibitory constant (Ki) of 631 nM.

Turning to `CC1CCN(CCCCCCN2c3cccc4cccc(c34)S2(=O)=O)CC1`, in assay [1], the inhibition constant Ki is over 10000 nM.

`O=C1c2cccc3cccc(c23)N1CCCCCCN1CCN(c2ccccc2)CC1`: the Ki in assay [1] was over 1000 nM.

As to `O=S1(=O)c2cccc3cccc(c23)N1CCCCCCN1CCN(c2ccccc2)CC1`, in assay [1], the Ki was over 1000 nM.

As to `O=C1c2cccc3cccc(c23)N1CN1CCN(c2ccccc2)CC1`, the Ki in assay [1] is over 10000 nM.

The compound `O=C1c2cccc3cccc(c23)N1CCCCCN1CCN(C2CCCCC2)CC1` gave an inhibition constant Ki in assay [1] of over 10000 nM.

For `COc1ccccc1N1CCN(CN2C(=O)c3cccc4cccc2c34)CC1`, the Ki in assay [1] is over 10000 nM.

In the case of `CC1CCN(CC[C@@H]2CCCCN2S(=O)(=O)c2cccc3ccccc23)CC1`, affinity in assay [3] was put at a Ki of 15.8 nM.

`COc1ccccc1N1CCN(CCCCCCN2C(=O)c3cccc4cccc2c34)CC1` showed a Ki in assay [1] of over 1000 nM.

In turn, `O=C1c2cccc3cccc(c23)N1CCCCN1CCN(c2ccccc2)CC1` gave a Ki in assay [1] of 631 nM.

Turning to `COc1cccc(S(=O)(=O)N2CCC[C@H]2CCN2CCC(C)CC2)c1`, the affinity in assay [3] corresponds to a Ki of 10 nM.

Take `CC1CCN(CC[C@@H]2CCCN2S(=O)(=O)c2ccc(Cl)c(Cl)c2)CC1`: the Ki in assay [3] was 3.98 nM.

As to `O=C1c2cccc3cccc(c23)N1CCCCN1CCN(C2CCCCC2)CC1`, in assay [1], the inhibition constant Ki is over 10000 nM.

`O=C1c2cccc3cccc(c23)N1CCCCN1CCCCC1` showed a Ki in assay [1] of over 10000 nM.

Compound `Cc1cccc(O)c1-c1cccc2c1-c1cccc3c1[C@@H](C2)N(C)CC3` gave an inhibitory constant (Ki) in assay [4] of 25.1 nM.

Regarding `CN1CCN(CCCCN2C(=O)c3cccc4cccc2c34)CC1`, the inhibition constant (Ki) in assay [1] is over 10000 nM.

In the case of `O=C1Nc2cccc3c2C1(CCCCN1CCN(C2CCCCC2)CC1)CCC3` (stereo not drawn), in assay [5], the Ki is 100000 nM.

Take `CCN(CC)C(=O)[C@@H]1C=C2c3cccc4[nH]c(Br)c(c34)C[C@H]2N(C)C1`: affinity in assay [2] was put at a Ki of 10 nM.

`O=S1(=O)c2cccc3cccc(c23)N1CCCCN1CCCCC1`: in assay [1], the Ki was over 10000 nM.

Consider `CC1CCN(CCCCN2C(=O)c3cccc4cccc2c34)CC1`, for which the Ki in assay [1] was over 1000 nM.

Compound `Cc1cccc(C#N)c1-c1cccc2c1-c1cccc3c1[C@@H](C2)N(C)CC3` showed a Ki in assay [4] of 3.98 nM.

On to `COc1cccc(OC)c1-c1cccc2c1-c1cccc3c1[C@@H](C2)N(C)CC3`, for which the inhibition constant Ki in assay [4] is 12.6 nM.

On to `C[C@H]1CCCN(CC[C@H](C)N(C)S(=O)(=O)c2cccc3ccccc23)C1`, for which the Ki in assay [3] was 100000 nM.

In assay [1], `O=S1(=O)c2cccc3cccc(c23)N1CCCCN1CCN(c2ccccc2)CC1` showed a Ki of 1000 nM.

Turning to `COc1ccccc1N1CCN(CCCN2C(=O)c3cccc4cccc2c34)CC1`, the inhibition constant (Ki) in assay [1] is 398 nM.

`CC1CCN(CC[C@@H](C)N(C)S(=O)(=O)c2cccc3ccccc23)CC1` gave a Ki in assay [3] of 31.6 nM.

With `Cn1ccnc1SCCCCN1C(=O)c2cccc3cccc1c23`, the inhibitory constant (Ki) in assay [1] was over 10000 nM.

Compound `CC1CCN(CC[C@@H]2CCCN2S(=O)(=O)c2cccc(Br)c2)CC1` gave a Ki in assay [3] of 2 nM.

`C[C@@H]1CCCN(CC[C@H](C)N(C)S(=O)(=O)c2cccc3ccccc23)C1` gave a Ki in assay [3] of 1580 nM.

The compound `O=C1c2cccc3cccc(c23)N1CCCCN1CCC(c2ccccc2)CC1` gave a Ki in assay [1] of over 1000 nM.

In assay [1], `O=C1c2cccc3cccc(c23)N1CCCN1CCN(c2ccccc2)CC1` gave an inhibition constant (Ki) of over 10000 nM.

In assay [1], `O=C1c2cccc3cccc(c23)N1CCCCN1CCC(C2CCCCC2)CC1` had a Ki of over 1000 nM.

`O=S1(=O)c2cccc3cccc(c23)N1CCCCCN1CCC(C2CCCCC2)CC1` had a Ki in assay [1] of over 10000 nM.

Take `O=C1c2cccc3cccc(c23)N1CCCCCN1CC=C(c2ccccc2)CC1`: in assay [1], the Ki is over 1000 nM.

In assay [1], `CC(C)C1CCN(CCCCCN2C(=O)c3cccc4cccc2c34)CC1` showed a Ki of over 1000 nM.

Turning to `O=C1Nc2cccc3c2C1(CCCCN1CC=C(c2ccccc2)CC1)CCC3` (stereo not drawn), in assay [1], the Ki was 50.1 nM.

Take `CC1CCN(CC[C@@H]2CCCN2S(=O)(=O)c2cccc3ccccc23)CC1`: affinity in assay [3] was put at a Ki of 10 nM.

`CC1CCN(CCC2CCCN2S(=O)(=O)c2cccc(O)c2)CC1` (single isomer, unassigned) gave an inhibition constant (Ki) in assay [1] of 31.6 nM.

As to `CCC(CO)NC(=O)[C@@H]1C=C2c3cccc4c3c(cn4C)C[C@H]2N(C)C1` (single isomer, unassigned) [METHYSERGIDE], in assay [2], the Ki is 12.6 nM.

`CN1CCC(=C2c3ccccc3C=Cc3ccccc32)CC1` [CYPROHEPTADINE] had a Ki in assay [2] of 50.1 nM.

The compound `CN1C[C@@H](NS(=O)(=O)N(C)C)C[C@@H]2c3cccc4c3c(cn4C)C[C@H]21` [MESULERGINE] gave a Ki in assay [2] of 7.94 nM.

Consider `Cc1nc2sccn2c(=O)c1CCN1CCC(=C(c2ccc(F)cc2)c2ccc(F)cc2)CC1` [RITANSERIN], for which the affinity in assay [2] corresponds to a Ki of 15.8 nM.

In turn, `Cc1cccc(S(=O)(=O)N(C)[C@H](C)CCN2CCC(C)CC2)c1` [SB-258719] gave a Ki in assay [1] of 79.4 nM.
